Reference: ChEMBL document CHEMBL1938344, “Antiangiogenic activity of 3,4-seco-cycloartane triterpenes from Thai Gardenia spp. and their semi-synthetic analogs” (Bioorg Med Chem Lett, 2012)
Active and inactive are the calls of the source. The rule behind the calls is not given here.

Legend:
[1] = tested on: Aorta; experiment: Antiangiogenic activity in Wistar rat thoracic aortic rings assessed as inhibition of microvessel sprouting at 25 uM after 7 days by phase-contrst microscopy; assay type: functional; details: 168 h
How it was run: (§1)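 Thoracic aorta from six-week-old SPF male Wistar rat, everted, cut into 1-mm rings, embedded in porcine tendon collagen gel (30 min, 37 °C). Rings overlaid with RPMI 1640 plus 1% TIS+ containing compound doses or DMSO; 7 days at 37 °C, 5% CO2. Sprout length from cut end to capillary mid-point by phase-contrast microscopy; mean ± SD, n = 6.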

[2] = tested on: HUVEC; experiment: Antiangiogenic activity in HUVEC assessed as inhibition of cell proliferation after 72 hrs by WST-8-based spectrophotometry; assay type: functional; details: Homo sapiens
How it was run: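 Cells seeded in HuMedia EG2, 24 h at 37 °C, 5% CO2, then fresh medium with graded doses or DMSO vehicle for 72 h. Proliferation read by WST-8 at 450 nm; mean ± SD, n = 5; IC50 from dose–response.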

[3] = tested on: HUVEC; experiment: Antiangiogenic activity in HUVEC assessed as inhibition of tubule formation at 20 uM after 12 hrs by inverted light microscopy; assay type: functional, cell-based; details: Homo sapiens
How it was run: (§2)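 Cells suspended in HuMedia EG2 with graded doses or DMSO vehicle, seeded onto solidified Matrigel and incubated 12 h at 37 °C, 5% CO2. Capillary-like tube length measured microscopically against vehicle control; mean ± SD, n = 5.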

[4] = tested on: HUVEC; experiment: Antiangiogenic activity in HUVEC assessed as inhibition of tubule formation at 5 uM after 12 hrs by inverted light microscopy; assay type: functional, cell-based; details: Homo sapiens; how it was run: as §2
[5] = biological target: T1, Mitogen-activated protein kinase; ERK1/ERK2 (Homo sapiens) (UniProt P27361+P28482); experiment: Inhibition of VEGF-induced Erk1/2 phosphorylation in HUVEC pretreated for 60 mins prior VEGF stimulation measured after 10 mins by Western blotting; assay type: protein assay
T1 sequence (P27361 whole entry, looked up): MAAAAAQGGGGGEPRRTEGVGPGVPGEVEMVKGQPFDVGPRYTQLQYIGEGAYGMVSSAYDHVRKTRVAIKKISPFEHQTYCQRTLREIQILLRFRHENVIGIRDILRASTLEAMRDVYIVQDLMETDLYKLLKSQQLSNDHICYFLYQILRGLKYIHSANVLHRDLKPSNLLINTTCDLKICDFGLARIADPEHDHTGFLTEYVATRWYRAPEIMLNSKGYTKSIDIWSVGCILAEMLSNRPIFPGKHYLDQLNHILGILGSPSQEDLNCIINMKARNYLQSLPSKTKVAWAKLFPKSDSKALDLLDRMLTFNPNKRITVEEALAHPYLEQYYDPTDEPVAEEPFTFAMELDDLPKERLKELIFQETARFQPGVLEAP
T1 sequence (P28482 whole entry, looked up): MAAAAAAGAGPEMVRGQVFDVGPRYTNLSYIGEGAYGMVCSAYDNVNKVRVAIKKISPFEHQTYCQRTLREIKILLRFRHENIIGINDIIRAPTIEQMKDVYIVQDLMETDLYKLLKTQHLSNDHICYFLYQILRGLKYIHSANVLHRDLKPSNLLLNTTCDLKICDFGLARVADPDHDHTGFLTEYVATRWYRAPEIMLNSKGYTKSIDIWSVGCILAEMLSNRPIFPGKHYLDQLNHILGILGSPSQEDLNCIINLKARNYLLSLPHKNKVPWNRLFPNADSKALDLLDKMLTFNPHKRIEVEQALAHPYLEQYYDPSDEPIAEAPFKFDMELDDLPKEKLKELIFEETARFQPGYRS
How it was run: (§3)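 Cells pretreated 1 h with 0–10 µM compound or DMSO, then stimulated with VEGF (10 ng/mL) for 10 min, PBS-washed, lysed with M-PER, protein by microBCA. Blots probed for phospho-Erk1/2 or phospho-Akt (4 °C overnight) and total Erk1/2 or Akt (room temperature); chemiluminescent detection; mean ± SD, n = 3.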

[6] = tested on: HUVEC; experiment: Antiangiogenic activity in HUVEC assessed as inhibition of tubule formation after 12 hrs by inverted light microscopy; assay type: functional, cell-based; details: Homo sapiens; how it was run: as §2
[7] = tested on: HUVEC; experiment: Antiangiogenic activity in HUVEC assessed as inhibition of VEGF-induced cell migration at 50 uM after 6 hrs by boyden chamber assay; assay type: functional, cell-based; details: Homo sapiens
[8] = tested on: HUVEC; experiment: Inhibition of VEGF-induced Akt phosphorylation in HUVEC at 2.5 to 10 uM pretreated for 60 mins prior VEGF stimulation measured after 10 mins by Western blotting; assay type: cell-based; details: Homo sapiens; how it was run: as §3
[9] = biological target: T1, Mitogen-activated protein kinase; ERK1/ERK2 (Homo sapiens); experiment: Inhibition of VEGF-induced Erk1/2 phosphorylation in HUVEC at 2.5 to 10 uM pretreated for 60 mins prior VEGF stimulation measured after 10 mins by Western blotting; assay type: protein assay; details: TDE = time-dependent effect; how it was run: as §3
[10] = tested on: Aorta; experiment: Antiangiogenic activity in Wistar rat thoracic aortic rings assessed as inhibition of microvessel sprouting after 7 days by phase-contrst microscopy; assay type: functional, tissue-based; how it was run: as §1

Structure (SMILES)	inhibition at 25 µM [1] [%]	further results
C=C1C(=O)O[C@@H]2C[C@@H]3[C@]4(CC[C@]5(C)[C@@H]([C@H](C)CC/C=C(\C)C=O)CC[C@@]35C)C[C@]4(CCC(=O)Oc3ccccc3)[C@H]12	10	
C=C1C(=O)O[C@@H]2C[C@@H]3[C@]4(CC[C@]5(C)[C@@H]([C@H](C)CC/C=C(\C)C=O)CC[C@@]35C)C[C@]4(CCC(=O)N[C@@H](Cc3ccccc3)C(=O)OC)[C@H]12	10	
C=C1C(=O)O[C@@H]2C[C@@H]3[C@]4(CC[C@]5(C)[C@@H]([C@H](C)CC/C=C(\C)C=O)CC[C@@]35C)C[C@]4(CCC(=O)NC(C)(C)C)[C@H]12	10	
C=C1C(=O)O[C@@H]2C[C@@H]3[C@]4(CC[C@]5(C)[C@@H]([C@H](C)CC/C=C(\C)C=O)CC[C@@]35C)C[C@]4(CCC(=O)NCCCC)[C@H]12	10	
C=C1C(=O)O[C@@H]2C[C@@H]3[C@]4(CC[C@]5(C)[C@@H]([C@H](C)CC/C=C(\C)C=O)CC[C@@]35C)C[C@]4(CCC(=O)N3C(=O)CCC3=O)[C@H]12	10	
C=C1C(=O)O[C@@H]2C[C@@H]3[C@]4(CC[C@]5(C)[C@@H]([C@H](C)CC/C=C(\C)COC(=O)c6ccccc6)CC[C@@]35C)C[C@]4(CCC(=O)OC)[C@H]12	10	
C=C1C(=O)O[C@@H]2C[C@@H]3[C@]4(CC[C@]5(C)[C@@H]([C@H](C)CC/C=C(\C)COC(=O)c6ccncc6)CC[C@@]35C)C[C@]4(CCC(=O)OC)[C@H]12	10	
C=C1C(=O)O[C@@H]2C[C@@H]3[C@]4(CC[C@]5(C)[C@@H]([C@H](C)CC/C=C(\C)COC(=O)c6ccc7ccccc7n6)CC[C@@]35C)C[C@]4(CCC(=O)OC)[C@H]12	10	
C=C1C(=O)O[C@H]2C[C@@H]3[C@@]4(CC[C@]5(C)[C@H]([C@@H](C)CC/C=C(\C)C=O)CC[C@@]35C)C[C@]4(CCC(=O)OC)[C@@H]12 [CORONALOLIDE METHYL ESTER]	10	
C=C1C(=O)O[C@@H]2C[C@@H]3[C@]4(CC[C@]5(C)[C@@H]([C@H](C)CC/C=C(\C)C=O)CC[C@@]35C)C[C@]4(CCC(=O)O)[C@H]12 [CORONALOLIDE]	85	
C=C1C(=O)O[C@@H]2C[C@@H]3[C@]4(CC[C@]5(C)[C@@H]([C@H](C)CC/C=C(\C)CO)CC[C@@]35C)C[C@]4(CCC(=O)OC)[C@H]12 [SOOTEPIN A]	10	
C=C1C(=O)O[C@@H]2C[C@@H]3[C@]4(CC[C@]5(C)[C@@H]([C@H](C)CCC=C(C)C)CC[C@@]35C)C[C@]4(CCC(=O)O)[C@H]12 [SOOTEPIN B]	100	Activity [2]: Dose-dependent effect; IC50 [2]: 1200 nM; inhibition [3]: Active; inhibition [4]: Active; inhibition [5]: Dose-dependent effect; IC50 [6]: 11.2 µM; inhibition [6]: Dose-dependent effect; Activity [7]: inactive; inhibition [8]: inactive; inhibition [9]: tde; inhibition [10]: Dose-dependent effect; IC50 ([10]; 168 h): 4.46 µM
C=C(C)[C@@H]1CC[C@@H]2[C@]3(CC[C@]4(C)[C@@H]([C@H](C)CCC=C(C)C)CC[C@@]24C)C[C@]13CCC(=O)O [SOOTEPIN E]	92	
C=C1C(=O)O[C@@H]2C[C@@H]3[C@]4(CC[C@]5(C)[C@@H]([C@H](C)CCC=C(C)C)CC[C@@]35C)C[C@]4(CCC(=O)OC)[C@H]12 [TUBIFEROLIDE METHYL ESTER]	40	
